Converted amounts (≈) assume the structure as drawn. The source made the active and inactive calls. The calls are words filed in the database; no cut-off is given here.
Tests used:
Mus musculus [1] = organism: Mus musculus; experiment: MIC at the Maximal testable level in mice was evaluated; type: functional; conditions: read-out: MIC
[2] = In vitro antiviral activity against mice infected intracerebrally with Poliovirus type-2; type: functional
Enterovirus = experiment: In vitro antiviral activity against Rhinovirus type-2; type: functional
Mus musculus [3] = experiment: In vitro antiviral activity against mice infected intracerebrally with Poliovirus type-2; IA=Inactive; type: functional, organism-based
Mus musculus [4] = experiment: Prevention of Echo-9-Induced Paralysis in Suckling mice by intraperitoneal administration at dose 1 mg/kg; expressed as no. nonparalyzed/total 2/30; type: functional
Summary of the method: (§1)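 Suckling mice infected subcutaneously with a lethal dose of ECHO-9 virus. Intraperitoneal dosing at 1.0, 3.3, 10 or 33 mg/kg, or placebo, began 1 h before infection and continued once daily for 8 days. Groups of 30 animals were scored for paralysis, and the test ended 14 days post-infection. Results are given as % nonparalyzed (± spread) and as the nonparalyzed/total count.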

Mus musculus [5] = experiment: Prevention of Echo-9-Induced Paralysis in Suckling mice by intraperitoneal administration at dose 10 mg/kg; Expressed as % nonparalyzed; type: functional; summary of the method: as §1
Mus musculus [6] = experiment: Prevention of Echo-9-Induced Paralysis in Suckling mice by intraperitoneal administration at dose 10 mg/kg; expressed as no. nonparalyzed/total 19/30; type: functional; summary of the method: as §1
Mus musculus [7] = experiment: Prevention of Echo-9-Induced Paralysis in Suckling mice by intraperitoneal administration at dose 3.3 mg/kg; Expressed as % nonparalyzed; type: functional; summary of the method: as §1
Mus musculus [8] = experiment: Prevention of Echo-9-Induced Paralysis in Suckling mice by intraperitoneal administration at dose 3.3 mg/kg; expressed as no. nonparalyzed/total 6/30; type: functional; summary of the method: as §1
Mus musculus [9] = experiment: Prevention of Echo-9-Induced Paralysis in Suckling mice by intraperitoneal administration at dose 33 mg/kg; Expressed as % nonparalyzed; type: functional; summary of the method: as §1
Mus musculus [10] = experiment: Prevention of Echo-9-Induced Paralysis in Suckling mice by intraperitoneal administration at dose 33 mg/kg; expressed as no. nonparalyzed/total 29/30; type: functional; summary of the method: as §1
Mus musculus [11] = organism: Mus musculus; experiment: Prevention of Echo-9-Induced Paralysis in Suckling mice with Placebo; Expressed as % nonparalyzed; type: functional; summary of the method: as §1
Mus musculus [12] = organism: Mus musculus; experiment: Prevention of Echo-9-Induced Paralysis in Suckling mice with Placebo; expressed as no. nonparalyzed/total 0/30; type: functional; summary of the method: as §1
Mus musculus [13] = experiment: Prevention of Echo-9-Induced Paralysis in Suckling mice by intraperitoneal administration at dose 1 mg/kg; Expressed as % nonparalyzed; type: functional; summary of the method: as §1
Mus musculus [14] = experiment: In vivo antiviral activity at 16 mg/kg oral dose in mice infected with Poliovirus;13/20; type: functional
Summary of the method: (§2)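 Mice given oral drug or placebo starting 1 h before intracerebral infection with poliovirus type 2. Doses were 4, 8, 16 or 32 mg/kg, with 20 mice per group. Survival was scored as % survivors and number surviving out of total, with the test ending 20 days post-infection.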

Mus musculus [15] = experiment: In vivo antiviral activity at 32 mg/kg oral dose in mice infected with Poliovirus; 15/20; type: functional; summary of the method: as §2
Mus musculus [16] = experiment: In vivo antiviral activity at 4 mg/kg oral dose in mice infected with Poliovirus; 8/20; type: functional; summary of the method: as §2
Mus musculus [17] = experiment: In vivo antiviral activity at 8 mg/kg oral dose in mice infected with Poliovirus; 9/20; type: functional; summary of the method: as §2
Mus musculus [18] = experiment: In vivo antiviral activity of the compound in Placebo treated mice infected with Poliovirus; 4/20; type: functional; summary of the method: as §2
Mus musculus [19] = experiment: In vivo antiviral activity at 16 mg/kg oral dose in mice infected with Poliovirus; type: functional; summary of the method: as §2
Mus musculus [20] = experiment: In vivo antiviral activity at 32 mg/kg oral dose in mice infected with Poliovirus; type: functional; summary of the method: as §2
Mus musculus [21] = experiment: In vivo antiviral activity at 4 mg/kg oral dose in mice infected with Poliovirus; type: functional; summary of the method: as §2
Mus musculus [22] = experiment: In vivo antiviral activity at 8 mg/kg oral dose in mice infected with Poliovirus; type: functional; summary of the method: as §2
Mus musculus [23] = experiment: In vivo antiviral activity of the compound in Placebo treated mice infected with Poliovirus; type: functional; summary of the method: as §2

Row | SMILES | maximal testable concentration (Mus musculus [1]) [µg/mL] | MIC [2] [µg/mL] | MIC (Enterovirus) [µg/mL] | other results
1 | Cc1cc(CCCCCCCOc2ccc(C3=NCC(CO)O3)cc2)on1 (stereo not given) | 3.1 | 2.6 (≈ 6.98 µM) | 1.6 (≈ 4.3 µM) | –
2 | Cc1cc(CCCCCCCOc2ccc(C3=NC(CO)CO3)cc2)on1 (stereo not given) | 3.1 | – | 0.9 (≈ 2.42 µM) | MIC (Mus musculus [3]): inactive
3 | CCOC(=O)c1ccc(OCCCCCCCc2cc(C)no2)cc1 | – | > 0.8 | 0.025 (≈ 0.0724 µM) | –
4 | Cc1cc(CCCCCCCOc2ccc(C3=NC(C)(C)CO3)cc2)on1 | 3.1 | 1.1 (≈ 2.97 µM) | 0.06 (≈ 0.162 µM) | –
5 | COCC1CN=C(c2ccc(OCCCCCCCc3cc(C)no3)cc2)O1 (stereo not given) | 3.1 | – | 0.2 (≈ 0.517 µM) | MIC (Mus musculus [3]): inactive
6 | Cc1cc(CCCCCCCCOc2ccc(C3=NCCO3)cc2)on1 | 8 | 0.01 (≈ 0.0281 µM) | 0.16 (≈ 0.449 µM) | –
7 | Cc1cc(CCCCCCCOc2ccc(C3=NCCO3)cc2)on1 [DISOXARIL] | 6.2 | 0.004 (≈ 0.0117 µM) | 0.1 (≈ 0.292 µM) | Activity (Mus musculus [4]): 2; Activity (Mus musculus [5]): 63.7%; Activity (Mus musculus [6]): 19; Activity (Mus musculus [7]): 20%; Activity (Mus musculus [8]): 6; Activity (Mus musculus [9]): 96.7%; Activity (Mus musculus [10]): 29; Activity (Mus musculus [11]): 0%; Activity (Mus musculus [12]): 0; Activity (Mus musculus [13]): 6.7%; No. of survivors/total (Mus musculus [14]): 13; No. of survivors/total (Mus musculus [15]): 15; No. of survivors/total (Mus musculus [16]): 8; No. of survivors/total (Mus musculus [17]): 9; No. of survivors/total (Mus musculus [18]): 4; Survivors (Mus musculus [19]): 65%; Survivors (Mus musculus [20]): 71%; Survivors (Mus musculus [21]): 40%; Survivors (Mus musculus [22]): 45%; Survivors (Mus musculus [23]): 20%
8 | Cc1cc(CCCCOc2ccc(C3=NCCO3)cc2)on1 | 6.2 | 0.49 (≈ 1.63 µM) | 0.53 (≈ 1.76 µM) | –
9 | Cc1cc(CCCCCCCOc2ccc(C3=N[C@H](C)CO3)cc2)on1 | 3.1 | 0.16 (≈ 0.449 µM) | 0.02 (≈ 0.0561 µM) | –
10 | Cc1cc(CCCCCCOc2ccc(C3=NCCO3)cc2)on1 | 3.1 | 0.008 (≈ 0.0244 µM) | 0.12 (≈ 0.365 µM) | –
11 | Cc1cc(CCCCCCCOc2ccc(C3=NC(C)CO3)cc2)on1 (stereo not given) | 3.1 | 0.12 (≈ 0.337 µM) | 0.04 (≈ 0.112 µM) | –
12 | COc1ccc(OCCCCCCCc2cc(C)no2)c(Cl)c1 | – | 0.05 (≈ 0.148 µM) | 0.04 (≈ 0.118 µM) | –
13 | Cc1cc(CCCCCOc2ccc(C3=NCCO3)cc2)on1 | 3.1 | 0.003 (≈ 0.00954 µM) | 0.1 (≈ 0.318 µM) | –
14 | Cc1cc(CCCCCCCOc2ccc(C3=NCC(C)O3)cc2)on1 (stereo not given) | 6.2 | 0.49 (≈ 1.37 µM) | 0.06 (≈ 0.168 µM) | –

Source: ChEMBL document CHEMBL1123069, “[[(4,5-Dihydro-2-oxazolyl)phenoxy]alkyl]isoxazoles. Inhibitors of picornavirus uncoating” (1985)
